The source of these data is ChEMBL document CHEMBL1129520 (J Med Chem, 1996).

Assay [1] addresses Histamine H2 receptor (Cavia porcellus) (UniProt P47747). The assay is described as follows: […] activity tested against histamine H2 receptor on guinea pig atrium. As to conditions: Cardiac atrium. The class given is functional, tissue-based. Put shortly:
(§1)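 Isolated, spontaneously beating guinea pig right atrium, standard functional H2 method. Each test run at least in triplicate.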

The target in assay [2] is Histamine H1 receptor (Cavia porcellus) (UniProt P31389). The assay is described as follows: […] activity tested against histamine H1 receptor on guinea pig ileum. The class given is functional, tissue-based. Put shortly:
(§2)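 Isolated guinea pig ileum, standard functional H1 method. Each test run at least in triplicate.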

Assay [3] deals with T1, Histamine H3 receptor (Rattus norvegicus, UniProt Q9QYN8). The experiment in a line: (§3) In vitro antagonistic activity tested against Histamine H3 receptor on synaptosomes from rat cerebral cortex. The class given is functional, subcellular, Brain. The gist of the method: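 Preloaded 30 min with L-[3H]histidine (0.4 µM) at 37 °C in modified Krebs-Ringer. Washed, resuspended in 2 mM K+ medium, then depolarized 2 min with 2 or 30 mM K+ (final). […] Stopped by rapid centrifugation; liquid scintillation. Ki by Cheng-Prusoff; mean ± SEM, ≥3 determinations.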

Assay [4] concerns the target T1, Histamine H3 receptor. The experiment in a line: Binding affinity towards Histamine H3 receptor on synaptosomes from rat cerebral cortex. The class given is subcellular, Brain. Put shortly: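 Rat cerebral cortex homogenized in ice-cold 50 mM Na2HPO4/KH2PO4, pH 7.5, then washed membranes after two differential centrifugations. Incubated 60 min at 25 °C with [3H]-(R)-α-methylhistamine and drugs at various concentrations. Stopped by ice-cold dilution, vacuum-filtered through glass-fibre filters, scintillation counted. Nonspecific binding defined with 3 µM thioperamide.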

For assay [5], the target named is Histamine H3 receptor (Mus musculus) (UniProt P58406). The assay is described as follows: In vivo antagonistic activity was tested against histamine H3 receptor after oral administration to mouse. The class given is functional, organism-based. The gist of the method:
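Swiss mice dosed perorally. Read-out was the increase in brain Nτ-methylhistamine levels.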

For assay [6], the target named is T1, Histamine H3 receptor. Described as §3. The class given is functional, subcellular, Brain. Put shortly: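 Rat cerebral cortex synaptosomes preincubated 30 min at 37 °C with L-[3H]histidine (0.4 µM) in modified Krebs-Ringer, washed, resuspended in 2 mM K+ medium. […] Ki via Cheng-Prusoff; mean ± SEM, at least three determinations.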
This is another data set of the same source.

For assay [7], the target named is Histamine H1 receptor (Cavia porcellus) (UniProt P31389). The experiment in a line: […] activity against histamine H1 receptor on guinea pig ileum. The class given is functional, tissue-based. The gist of the method: as §2
In assay [8] the target is Histamine H2 receptor (Cavia porcellus) (UniProt P47747). The assay is described as follows: […] activity against histamine H2 receptor on guinea pig atrium. The class given is functional, tissue-based. As to conditions: Cardiac atrium. The gist of the method:
as §1

The target of assay [9] is T1, Histamine H3 receptor. The assay is described as follows: In vitro antagonistic activity against histamine H3 receptor on rat cerebral cortex. The class given is functional, tissue-based. The gist of the method: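 Synaptosomes were preloaded 30 min with L-[3H]histidine (0.4 µM) at 37 °C in modified Krebs-Ringer, then washed and resuspended in 2 mM K+ medium. […] The reaction was stopped by centrifugation and read by scintillation. Ki by Cheng-Prusoff, mean ± SEM, n≥3.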

By Ki is commonly meant the dissociation constant of the complex between target and ligand, obtained from inhibition or displacement. Read a low Ki as a stronger hold on the target. The term ED50 denotes the dose at which the effect has come halfway, by size or by number of responders. A lower ED50 goes with an effect at a small dose.

T1 sequence (Q9QYN8 whole entry): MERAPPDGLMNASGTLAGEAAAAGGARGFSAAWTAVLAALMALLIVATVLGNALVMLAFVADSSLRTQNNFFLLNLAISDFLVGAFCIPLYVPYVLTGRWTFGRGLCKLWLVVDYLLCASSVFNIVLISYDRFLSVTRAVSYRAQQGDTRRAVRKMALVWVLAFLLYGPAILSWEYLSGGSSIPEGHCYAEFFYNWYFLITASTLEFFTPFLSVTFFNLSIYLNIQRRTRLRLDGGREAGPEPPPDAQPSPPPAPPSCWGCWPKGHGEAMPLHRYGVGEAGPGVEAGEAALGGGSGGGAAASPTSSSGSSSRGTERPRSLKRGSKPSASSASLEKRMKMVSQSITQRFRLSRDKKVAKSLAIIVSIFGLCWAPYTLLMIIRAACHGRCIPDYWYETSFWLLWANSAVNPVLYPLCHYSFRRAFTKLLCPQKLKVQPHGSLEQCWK
Chain of Histamine H3 receptor (Mus musculus) (P58406 whole entry): as the sequence (Q9QYN8 whole entry) above, with T15A, A286T, A290G, R387H, I389V counted along it
Chain of Histamine H2 receptor (Cavia porcellus) (P47747 whole entry): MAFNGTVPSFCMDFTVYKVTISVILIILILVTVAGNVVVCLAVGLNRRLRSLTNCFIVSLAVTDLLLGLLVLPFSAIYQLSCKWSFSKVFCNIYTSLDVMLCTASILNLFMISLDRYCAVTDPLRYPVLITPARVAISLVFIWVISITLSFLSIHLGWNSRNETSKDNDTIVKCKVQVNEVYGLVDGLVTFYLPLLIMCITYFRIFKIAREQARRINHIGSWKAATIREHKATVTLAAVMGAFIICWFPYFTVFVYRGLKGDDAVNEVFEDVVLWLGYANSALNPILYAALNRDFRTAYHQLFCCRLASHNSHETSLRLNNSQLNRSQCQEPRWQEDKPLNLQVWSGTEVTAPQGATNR
Chain of Histamine H1 receptor (Cavia porcellus) (P31389 whole entry): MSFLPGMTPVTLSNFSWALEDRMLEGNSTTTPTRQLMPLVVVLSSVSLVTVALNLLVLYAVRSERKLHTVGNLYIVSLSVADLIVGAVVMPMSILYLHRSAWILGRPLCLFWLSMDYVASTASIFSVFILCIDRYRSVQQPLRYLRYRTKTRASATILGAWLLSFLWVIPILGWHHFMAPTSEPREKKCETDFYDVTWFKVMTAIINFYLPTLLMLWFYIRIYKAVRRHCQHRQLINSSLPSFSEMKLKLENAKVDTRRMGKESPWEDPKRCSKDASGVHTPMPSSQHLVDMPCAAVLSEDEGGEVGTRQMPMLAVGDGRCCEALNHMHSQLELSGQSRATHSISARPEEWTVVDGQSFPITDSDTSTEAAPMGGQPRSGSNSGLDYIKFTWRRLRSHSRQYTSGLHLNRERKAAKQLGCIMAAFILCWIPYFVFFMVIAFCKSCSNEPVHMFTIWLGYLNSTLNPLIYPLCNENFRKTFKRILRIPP

Turning to `COc1ccc(CCC(=O)OCCCc2c[nH]cn2)cc1I`, the results for the -Log KB in [1] and in [2] were 4.5 and below 4, respectively.

In the case of `COc1ccc(CCC(=O)OCCCc2cnc[nH]2)cc1I`, the Ki is 232 nM on Histamine H3 receptor [3] and 200 nM on Histamine H3 receptor [4].

Turning to `O=C(Nc1ccccc1I)OCCCc1c[nH]cn1`, the -Log KB was 4.6 in [1] and 4.8 in assay [2].

Turning to `O=C(Nc1ccc(I)cc1)OCCCc1c[nH]cn1`, the figures for the -Log KB in assay [1] and in assay [2] were 5.3 and 4.4, respectively. The same compound came in with an ED50 in assay [5] above 10 mg/kg.

Turning to `Cc1ccc(C(=O)OCCCc2c[nH]cn2)cc1I`, the -Log KB in assay [1] turned out to be 4.2; in [2], 4.9.

Consider `O=C(Cc1ccc(I)cc1)OCCCc1cnc[nH]1`, for which the inhibition constant Ki at Histamine H3 receptor [3] was 14 nM; on Histamine H3 receptor [4] it was 12.6 nM.

Consider `O=C(Nc1ccccc1I)OCCCc1cnc[nH]1`, for which the results for the Ki at Histamine H3 receptor [3] and at Histamine H3 receptor [4] were 25 nM and 25.1 nM, respectively.

In the case of `Ic1ccc(OCCCc2c[nH]cn2)cc1`, the values for the -Log KB in assay [1] and in assay [2] were 5.2 and 6.2, respectively.

Take `O=C(Cc1ccc(I)cc1)OCCCc1c[nH]cn1`: the -Log KB worked out at 3.6 in assay [1] and 4.5 in [2].

For `O=C(OCCCc1cnc[nH]1)c1ccccc1I`, the Ki on Histamine H3 receptor [3] was 39 nM; on Histamine H3 receptor [4], 20 nM.

In the case of `Cc1ccc(C(=O)OCCCc2cnc[nH]2)cc1I`, the Ki at Histamine H3 receptor [3] is 30 nM; on Histamine H3 receptor [4], 5.01 nM.

For `Cc1[nH]cnc1CSCCNC(=N)NCCCc1c[nH]cn1` [IMPROMIDINE], at Histamine H3 receptor [6], affinity was put at a Ki of 63.1 nM. Further, the Kb in [7] is above 10000 nM; in assay [8], 501 nM.

Take `Ic1ccc(OCCCc2cnc[nH]2)cc1`: the Ki on Histamine H3 receptor [3] is 22 nM; at Histamine H3 receptor [4], 3.16 nM.

`Ic1ccc(CCCOCCCc2c[nH]cn2)cc1`: the Ki is 35 nM on Histamine H3 receptor [3] and 7.94 nM at Histamine H3 receptor [4]. Further, the -Log KB in [1] was 5.1; in assay [2] it was 5.2.

`S=C(NC1CCCCC1)N1CCC(c2cnc[nH]2)CC1` [THIOPERAMIDE]: the Ki was 2 nM on Histamine H3 receptor [9] and 3.98 nM at Histamine H3 receptor [6]. Also, the Kb in assay [8] is above 10000 nM.

Consider `O=C(CCCc1ccc(I)cc1)OCCCc1cnc[nH]1`, for which the figures for the Ki on Histamine H3 receptor [3] and at Histamine H3 receptor [4] were 41 nM and 31.6 nM, respectively.

Take `O=C(OCCCc1c[nH]cn1)c1cccc(I)c1`: the results for the Ki on Histamine H3 receptor [3] and at Histamine H3 receptor [4] were 25 nM and 3.98 nM, respectively. In addition, the -Log KB in [1] was found to be 3.8; in [2], 4.8.

For the compound `O=C(CCCc1ccc(I)cc1)OCCCc1c[nH]cn1`, the -Log KB in [1] was determined as 4; in [2] it was 4.8.

Regarding `O=C(OCCCc1c[nH]cn1)c1ccc(I)cc1`, the figures for the -Log KB in assay [1] and in assay [2] were 4.5 and 4.2, respectively.

Compound `OCCCc1c[nH]cn1` displayed a median effective dose (ED50) in [5] above 10 mg/kg. The results for the Ki at Histamine H3 receptor [6] and at Histamine H3 receptor [4] were 398 nM and 631 nM, respectively.

With `Ic1ccc(COCCCc2c[nH]cn2)cc1` [IODOPROXYFAN], the values for the Ki at Histamine H3 receptor [3] and at Histamine H3 receptor [4] were 5 nM and 1 nM, respectively. Besides, the -Log KB in assay [1] is 5.2; in assay [2], 5.8. Further, the ED50 in assay [5] was above 10 mg/kg.

Regarding `O=C(Nc1cccc(I)c1)OCCCc1c[nH]cn1`, the -Log KB was found to be 5.3 in assay [1] and 5.1 in assay [2].

Take `Nc1c(I)cc(C(=O)OCCCc2cnc[nH]2)cc1I`: the Ki at Histamine H3 receptor [3] is 146 nM; on Histamine H3 receptor [4] it was 31.6 nM.

As to `Nc1c(I)cc(C(=O)OCCCc2c[nH]cn2)cc1I`, the -Log KB worked out at 4.6 in assay [1] and 5.9 in assay [2].

Take `O=C(NCc1ccc(I)cc1)OCCCc1c[nH]cn1`: the Ki at Histamine H3 receptor [3] was 12 nM; on Histamine H3 receptor [4] it was 12.6 nM. Further, the -Log KB is 4.5 in assay [1] and 5.1 in assay [2].

On to `Ic1cccc(OCCCc2c[nH]cn2)c1`, for which the -Log KB in assay [1] is 5.6; in assay [2], 6.2.

As to `O=C(Nc1cccc(I)c1)OCCCc1cnc[nH]1`, the Ki at Histamine H3 receptor [3] was 16 nM; at Histamine H3 receptor [4], 7.94 nM.

For `Brc1ccc(COCCCc2c[nH]cn2)cc1`, the Ki is 14 nM on Histamine H3 receptor [3] and 1.26 nM at Histamine H3 receptor [4]. The compound also had an ED50 in assay [5] above 10 mg/kg. Further, the Kb in assay [7] is 1260 nM; in [8], 12600 nM.

Regarding `O=C(OCCCc1c[nH]cn1)c1ccccc1I`, the -Log KB in assay [1] turned out to be 4.6; in assay [2] it was 5.9.

Take `Ic1cccc(OCCCc2cnc[nH]2)c1`: the Ki is 17 nM at Histamine H3 receptor [3] and 2.51 nM on Histamine H3 receptor [4].

`O=C(CCc1ccc(I)cc1)OCCCc1c[nH]cn1`: the Ki on Histamine H3 receptor [3] is 47 nM; at Histamine H3 receptor [4], 79.4 nM. Moreover, the -Log KB turned out to be 3.6 in assay [1] and 4.8 in assay [2].

Take `O=C(OCCCc1cnc[nH]1)c1ccc(I)cc1`: the Ki was 20 nM on Histamine H3 receptor [3] and 7.94 nM on Histamine H3 receptor [4].

For `Ic1cccc(COCCCc2c[nH]cn2)c1`, the Ki is 7 nM on Histamine H3 receptor [3] and 1.26 nM at Histamine H3 receptor [4]. The -Log KB in assay [1] and in [2] was 5.8 throughout. In [5], this compound returned an ED50 above 10 mg/kg.

`O=C(Nc1ccc(I)cc1)OCCCc1cnc[nH]1`: the Ki at Histamine H3 receptor [3] was 11 nM; at Histamine H3 receptor [6], 10 nM; at Histamine H3 receptor [4], 7.94 nM.
